Assay results published in ChEMBL document CHEMBL1155306, “Inhibitors of HIV-1 attachment. Part 3: A preliminary survey of the effect of structural variation of the benzamide moiety on antiviral activity” (Bioorg Med Chem Lett, 2009).

How the values were obtained:
[1] = Cytotoxicity against human HeLa67 cell after 3 days by XTT assay; format: cell-based; details: HeLa67 cells
Summary of the method: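 HeLa67 cells treated in parallel with the antiviral assay. Viability read by XTT three days after compound addition. Values are means of two or more experiments unless noted otherwise.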

[2] = test system: Human immunodeficiency virus 1; experiment: Antiviral activity against HIV1 infected human HeLa67 cells coexpressing JRFL-LUCENV after 3 days by luciferase reporter assay; format: functional, organism-based; details: Human immunodeficiency virus 1, HeLa67, 72 h
Summary of the method: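 JRFL-Luc ΔEnv pseudotyped virus, titered by serial dilution on HeLa67 cells (CD4+/CCR5+). Fourfold serial dilutions of compound added to infected cells at the time of infection. Luciferase activity read after three days and compared with no-compound controls to derive EC50. Values are means of two or more experiments.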

Compound	CC50 at 72 h [1]	EC50 [2]
O=C(C(=O)N1CCN(C(=O)c2ccccc2)CC1)c1c[nH]c2cccc(F)c12	> 300 µM	
O=C(C(=O)N1CCN(C(=O)c2c(F)cccc2F)CC1)c1c[nH]c2ccccc12	> 300 µM	6.7 µM
O=C(C(=O)N1CCN(C(=O)c2ccco2)CC1)c1c[nH]c2cccc(F)c12	> 300 µM	0.0054 µM
O=C(C(=O)N1CCN(C(=O)c2ccc(Cl)c(Cl)c2)CC1)c1c[nH]c2ccccc12	123 µM	14.5 µM
O=C(C(=O)N1CCN(C(=O)c2cccc(Cl)c2F)CC1)c1c[nH]c2ccccc12	> 300 µM	3.5 µM
O=C(C(=O)N1CCN(C(=O)Cc2ccccc2)CC1)c1c[nH]c2ccccc12	> 300 µM	> 100 µM
O=C(C(=O)N1CCN(C(=O)c2ccc(Br)cc2)CC1)c1c[nH]c2ccccc12	> 240 µM	30 µM
O=C(C(=O)N1CCN(C(=O)c2occc2Br)CC1)c1c[nH]c2cccc(F)c12	236 µM	0.0014 µM
O=C(C(=O)N1CCN(C(=O)c2c[nH]cn2)CC1)c1c[nH]c2cccc(F)c12	> 300 µM	1.23 µM
O=C(C(=O)N1CCN(C(=O)c2ccccc2Br)CC1)c1c[nH]c2ccccc12	> 300 µM	10.5 µM
O=C(C(=O)N1CCN(C(=O)c2ccc(O)cc2)CC1)c1c[nH]c2ccccc12	136 µM	2.49 µM
O=C(C(=O)N1CCN(C(=O)c2sccc2Br)CC1)c1c[nH]c2cccc(F)c12	69.7 µM	0.0032 µM
O=C(C(=O)N1CCN(C(=O)c2cc(F)c(F)cc2F)CC1)c1c[nH]c2ccccc12	> 300 µM	36.5 µM
O=C(C(=O)N1CCN(C(=O)c2ccccc2Cl)CC1)c1c[nH]c2ccccc12	> 300 µM	35 µM
O=C(C(=O)N1CCN(C(=O)c2ccc(F)cc2)CC1)c1c[nH]c2ccccc12	280 µM	8.91 µM
O=C(C(=O)N1CCN(C(=O)c2cc(F)c(F)c(F)c2)CC1)c1c[nH]c2ccccc12	> 300 µM	55 µM
O=C(C(=O)N1CCN(C(=O)C2CCCCC2)CC1)c1c[nH]c2ccccc12	> 300 µM	3.5 µM
COc1ccccc1C(=O)N1CCN(C(=O)C(=O)c2c[nH]c3ccccc23)CC1	> 300 µM	> 10 µM
Cc1ccc(C(=O)N2CCN(C(=O)C(=O)c3c[nH]c4ccccc34)CC2)cc1	> 99 µM	8.38 µM
O=C(C(=O)N1CCN(C(=O)c2cscn2)CC1)c1c[nH]c2cccc(F)c12	> 250 µM	0.0087 µM

Compound	CC50 at 72 h [1]	EC50 [2]
Cc1ccncc1C(=O)N1CCN(C(=O)C(=O)c2c[nH]c3ccccc23)CC1	> 300 µM	86.5 µM
O=C(C(=O)N1CCN(C(=O)c2ccccn2)CC1)c1c[nH]c2cccc(F)c12	> 300 µM	0.0045 µM
O=C(C(=O)N1CCN(C(=O)c2ccsc2)CC1)c1c[nH]c2cccc(F)c12	> 300 µM	0.0004 µM
O=C(C(=O)N1CCN(C(=O)c2cccnc2)CC1)c1c[nH]c2cccc(F)c12	> 300 µM	0.154 µM
O=C(C(=O)N1CCN(C(=O)c2ccccc2O)CC1)c1c[nH]c2ccccc12	194 µM	3.65 µM
O=C(C(=O)N1CCN(C(=O)c2ccc(F)c(F)c2)CC1)c1c[nH]c2ccccc12	> 300 µM	8.3 µM
O=C(C(=O)N1CCN(C(=O)c2ccno2)CC1)c1c[nH]c2cccc(F)c12	> 300 µM	0.156 µM
O=C(C(=O)N1CCN(C(=O)c2ccccn2)CC1)c1c[nH]c2ccccc12	> 300 µM	1.55 µM
O=C(C(=O)N1CCN(C(=O)c2cccs2)CC1)c1c[nH]c2cccc(F)c12	> 300 µM	0.0007 µM
O=C(C(=O)N1CCN(C(=O)c2cccc(Br)c2)CC1)c1c[nH]c2ccccc12	76 µM	6.7 µM
COc1cccc(C(=O)N2CCN(C(=O)C(=O)c3c[nH]c4ccccc34)CC2)c1	> 300 µM	> 56 µM
O=C(C(=O)N1CCN(C(=O)c2c(F)cc(F)cc2F)CC1)c1c[nH]c2ccccc12	> 300 µM	> 54 µM
O=C(C(=O)N1CCN(C(=O)Cc2ccccc2)CC1)c1c[nH]c2cccc(F)c12	> 300 µM	> 50 µM
O=C(C(=O)N1CCN(C(=O)c2cccc(Cl)c2Cl)CC1)c1c[nH]c2ccccc12	235 µM	18 µM
O=C(C(=O)N1CCN(C(=O)CC2CCCCC2)CC1)c1c[nH]c2ccccc12	158 µM	> 100 µM
CN(C)c1ccccc1C(=O)N1CCN(C(=O)C(=O)c2c[nH]c3ccccc23)CC1	89 µM	> 0.5 µM
O=C(C(=O)N1CCN(C(=O)c2ccc(Cl)cc2Cl)CC1)c1c[nH]c2ccccc12	111 µM	37 µM
Cc1ccsc1C(=O)N1CCN(C(=O)C(=O)c2c[nH]c3cccc(F)c23)CC1	260 µM	0.0173 µM
COc1ccc(C(=O)N2CCN(C(=O)C(=O)c3c[nH]c4ccccc34)CC2)cc1	129 µM	30.2 µM
O=C(C(=O)N1CCN(C(=O)c2cccc(F)c2)CC1)c1c[nH]c2ccccc12	200 µM	2.76 µM

Compound	CC50 at 72 h [1]	EC50 [2]
O=C(C(=O)N1CCN(C(=O)c2cccc3ccccc23)CC1)c1c[nH]c2ccccc12	> 300 µM	> 100 µM
O=C(C(=O)N1CCN(C(=O)c2cccc(Cl)c2)CC1)c1c[nH]c2ccccc12	117 µM	17.5 µM
O=C(C(=O)N1CCN(C(=O)c2ccccc2F)CC1)c1c[nH]c2ccccc12	101 µM	0.391 µM
O=C(C(=O)N1CCN(C(=O)c2ccncc2)CC1)c1c[nH]c2cccc(F)c12	> 205 µM	0.0237 µM
CN(C)c1ccc(C(=O)N2CCN(C(=O)C(=O)c3c[nH]c4ccccc34)CC2)cc1	> 300 µM	> 100 µM
N#Cc1ccoc1C(=O)N1CCN(C(=O)C(=O)c2c[nH]c3cccc(F)c23)CC1	187 µM	0.007 µM
O=C(C(=O)N1CCN(C(=O)c2sccc2Cl)CC1)c1c[nH]c2cccc(F)c12	50.5 µM	0.0119 µM
O=C(C(=O)N1CCN(C(=O)c2ccc(Cl)cc2)CC1)c1c[nH]c2ccccc12	92 µM	65.8 µM
CN(C)c1cccc(C(=O)N2CCN(C(=O)C(=O)c3c[nH]c4ccccc34)CC2)c1	230 µM	> 0.5 µM
CC(C)(C)c1ccc(C(=O)N2CCN(C(=O)C(=O)c3c[nH]c4ccccc34)CC2)cc1	31 µM	9 µM
O=C(C(=O)N1CCN(C(=O)c2ccoc2)CC1)c1c[nH]c2cccc(F)c12	> 300 µM	0.0204 µM
O=C(C(=O)N1CCN(C(=O)c2occc2Cl)CC1)c1c[nH]c2cccc(F)c12	250 µM	0.0031 µM
O=C(C(=O)N1CCN(C(=O)c2cc[nH]n2)CC1)c1c[nH]c2cccc(F)c12	> 300 µM	0.0718 µM
Cc1nc(C(=O)N2CCN(C(=O)C(=O)c3c[nH]c4cccc(F)c34)CC2)cs1	> 300 µM	0.0228 µM
O=C(C(=O)N1CCN(C(=O)c2cc(F)c(F)c(F)c2F)CC1)c1c[nH]c2ccccc12	> 300 µM	> 100 µM
O=C(C(=O)N1CCN(C(=O)c2ccc(F)cc2F)CC1)c1c[nH]c2ccccc12	> 300 µM	6 µM
CCCc1ccc(C(=O)N2CCN(C(=O)C(=O)c3c[nH]c4ccccc34)CC2)cc1	48 µM	82 µM
O=C(C(=O)N1CCN(C(=O)c2cccnc2)CC1)c1c[nH]c2ccccc12	> 300 µM	4.2 µM
